Read-outs that look alike come from different tables or passages of the source.
Key:
[1] = cited from earlier work
[2] = format: in vivo, human; conditions: for Exposure of metabolite higher compared with normal renal function: single 400-mg dose of ribociclib; for Increase in AUCinf compared with normal renal function / Increase in Cmax compared with normal renal function: single 400-mg dose
[3] = Subgroup analysis for letrozole PK by renal function; format: in vivo, human; conditions: X2107 and MONALEESA-7, no moderate RI available, data on file
[4] = pharmacokinetic data; cited from earlier work
[5] = tested on: patients with advanced breast cancer; test: Patient subgroup efficacy analysis; format: in vivo, human; conditions: for PFS HR (95% CI) RIB vs PBO: Cox proportional-hazards model stratified by study; for Median PFS (95% CI): Kaplan–Meier, local investigator's assessment
In short: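 Pooled data: MONALEESA-2 (full analysis set), MONALEESA-3 (first-line patients) and MONALEESA-7 (NSAI only). Starting dose 600 mg, 3 weeks on/1 week off. Severe RI was excluded. PFS by local investigator assessment. Median PFS by Kaplan–Meier; hazard ratio from a Cox proportional-hazards model stratified by study.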

[6] = cited from earlier work; remark: listed apart in the source
plasma protein = conditions: cited from earlier work
[7] = cited from earlier work; remark: listed apart in the source
[8] = baseline eGFR as a continuous covariate; patients; cited from earlier work
[9] = tested on: patients with advanced breast cancer; test: Patient subgroup safety analysis by renal function; format: in vivo, human; conditions: for AEs leading to discontinuations / Dose modifications owing to renal toxicity / Incidence of thrombocytopenia / On-treatment deaths / QT interval prolongation events: ribociclib group
In short: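 Safety by renal function group in X2107, MONALEESA-2, MONALEESA-3 and MONALEESA-7 (NSAI only). Starting dose 600 mg, 3 weeks on/1 week off. Drug-related AEs were managed by reducing to 400 or 200 mg. Patients with severe RI were excluded from these studies.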

non-cancer subjects = test: Study A2116: safety; format: in vivo, human; conditions: single 400-mg dose
In short: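 Phase I, open-label, multicenter, parallel-group, two-part study. Single oral 400-mg dose in non-cancer subjects with varying renal impairment vs matched normal-function subjects. Part I enrolled normal function, severe RI and ESRD not on dialysis.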

[10] = cited from earlier work; remark: listed apart in the source

In the case of `CNC(=O)c1cc2cnc(Nc3ccc(N4CCNCC4)cn3)nc2n1C1CCCC1` [LEQ803], the “Contribution to the pharmacological activity in vivo” value [1] is given as “no clinically relevant contribution to the pharmacological activity in vivo”, the “Exposure of metabolite higher compared with normal renal function” value ([2]; mild RI) is given as 32% and the “Exposure of metabolite higher compared with normal renal function” value ([2]; moderate RI) is given as 47%. For the same compound, the “Exposure of metabolite higher compared with normal renal function” value ([2]; severe RI) was 80%.

For `N#Cc1ccc(C(c2ccc(C#N)cc2)n2cncn2)cc1` [letrozole], the “PK between normal renal function and mild RI” value [3] was “comparable PK”.

In the case of `CN(C)C(=O)c1cc2cnc(Nc3ccc(N4CCNCC4)cn3)nc2n1C1CCCC1` [ribociclib], the “Drug–drug interactions with NSAIs (letrozole and anastrozole) or fulvestrant” value [4] is given as “no drug–drug interactions”, the “PFS HR (95% CI) RIB vs PBO” value ([5]; mild renal impairment) is given as 0.57 and the “Median PFS (95% CI)” value ([5]; mild renal impairment) is given as 24.8 months. For the same compound, the “PFS HR (95% CI) RIB vs PBO” value ([5]; moderate renal impairment) was 0.64, the “Median PFS (95% CI)” value ([5]; moderate renal impairment) was 22.2 months and the “PFS HR (95% CI) RIB vs PBO” value ([5]; normal renal function) was 0.58. For the same compound, the “Median PFS (95% CI)” value ([5]; normal renal function) was 23.8 months, the Intestinal excretion [6] was roughly 8% and the Renal excretion [6] was “around 7%”. The “Contribution of renal clearance, share of overall elimination routes” value ([6]; human absorption, distribution, metabolism, and excretion study) was 7%, the “Hepatic elimination, share of overall pathways” value ([6]; in humans) was 84% and the Protein binding (plasma protein) was 70%. For the same compound, the Mean effective half-life ([7]; at 600 mg) was 33 to 54 h, the “Oral clearance in patients with cancer versus non-cancer subjects” value [7] was “generally lower oral clearance” and the “Dose proportionality of exposure” value ([7]; dose range of 50–1200 mg) was “slightly over-proportional increases in exposure”. The “Time to maximum observed plasma drug concentration” value ([7]; previous PK analyses) was 1 to 5 h, the “Effect of RI on PK in covariate analysis” value [8] was “not affected by RI” and the “Median time to the first dose reduction” value ([9]; across renal function cohorts, patients with dose reductions) was 12.0–12.9 weeks. The “AEs of torsade de pointes” value ([9]; patients with ABC) was “No AEs of torsade de pointes were reported”, the “Median time to first occurrence of QTcF value > 480 ms and an increase from baseline of >60 ms” value ([9]; patients with ABC) was 15 days and the “AEs leading to discontinuations” value ([9]; mild RI) was 16.0%. The “Dose modifications owing to renal toxicity” value (shortened to “Dose modifications owing”) ([9]; mild RI) was 2.5%, the Incidence of thrombocytopenia ([9]; mild RI) was 11.0% and the On-treatment deaths ([9]; mild RI) was 1.3%. For the same compound, the “QT interval prolongation events” value ([9]; mild RI) was 10.3%, the “AEs leading to discontinuations” value ([9]; moderate RI) was 25.4% and the “Dose modifications owing” value ([9]; moderate RI) was 3.8%. For the same compound, the Incidence of thrombocytopenia ([9]; moderate RI) was 13.8%, the On-treatment deaths ([9]; moderate RI) was 5.4% and the “QT interval prolongation events” value ([9]; moderate RI) was 10.0%. For the same compound, the “AEs leading to discontinuations” value ([9]; normal function) was 10.1%, the “Dose modifications owing” value ([9]; normal renal function) was 0.7% and the Incidence of thrombocytopenia ([9]; normal renal function) was 7.0%. The On-treatment deaths ([9]; normal renal function) was 1.4%, the “QT interval prolongation events” value ([9]; normal renal function) was 6.4% and the “Subjects with at least one AE” value (non-cancer subjects; all cohorts) was 31.6%. The “Subjects with treatment-related AEs” value (non-cancer subjects; all cohorts) was 15.8%, the “Changes from baseline in hematology, chemistry, vital signs, or electrocardiograms” value (non-cancer subjects; any of the cohorts) was “No clinically meaningful changes from baseline” and the “Exposure compared with subjects with normal hepatic function” value ([10]; mild hepatic impairment) was “similar”. The “Increase in exposure compared with normal hepatic function” value ([10]; moderate and severe HI) was “approximately 30%”, the “Maximal increase in exposure” value ([10]; severe HI) was 1.3 fold and the “Ae0-144h Geo-mean (amount excreted into the urine from time 0 to 144 h)” value ([2]; ESRD, N = 3, single oral dose of ribociclib at 400 mg, Part I and II) was 8.11 mg. For the same compound, the “Renal clearance as share of the apparent clearance” value ([2]; Study A2116) was “around 5%”, the “Increase in AUCinf compared with normal renal function” value (from here on “Increase in AUCinf”) ([2]; mild RI) was 62% and the “Increase in Cmax compared with normal renal function” value (shortened to “Increase in Cmax”) ([2]; mild RI) was 80%. For the same compound, the “Increase in AUCinf” value ([2]; moderate RI) was 94%, the “Increase in Cmax” value ([2]; moderate RI) was 79% and the “Increase in AUCinf” value ([2]; severe RI) was 167%. For the same compound, the “Increase in Cmax” value ([2]; severe RI) was 130%.

From PMC10042892 (Clinical Pharmacokinetics, 2023)
